{"data": "Experimental data of several laboratories", "target": "Tyrosine-protein kinase receptor UFO (AXL, Homo sapiens, UniProt P30530)", "note": "Protocols differ between the studies behind these lines."}
{"Structure (SMILES)": "CCN(CC)CCNC(=O)c1c(C)[nH]c(/C=C2\\C(=O)Nc3ccc(F)cc32)c1C", "read-out": "enzyme activity", "mode": "inhibitor", "concentration": "0.1 µM", "measurement": "remaining activity", "result": "41%"}
{"Structure (SMILES)": "CC(C)(C)c1nc2c(s1)c1nc(N)ncc1c1ccc(NS(=O)(=O)c3c(F)cccc3F)c(F)c12", "read-out": "enzyme activity", "mode": "inhibitor", "technique": "radiometric", "concentration": "1 µM", "measurement": "remaining activity", "result": "100%"}
{"Structure (SMILES)": "Cc1c(C(=O)O)cc(-c2ccc(C3CCNCC3)cc2)c2ccc(-c3ccc(C(F)(F)F)cc3)cc12", "read-out": "binding", "technique": "competition with immobilised ligand", "concentration": "1 µM", "measurement": "remaining binding", "result": "100%"}
{"Structure (SMILES)": "C=CC(=O)Nc1cc(Nc2nccc(Nc3cc(Cl)c(F)cc3C(C)(C)O)n2)c(OC)cc1N1CC[C@@H](N(C)C)C1", "read-out": "enzyme activity", "mode": "inhibitor", "concentration": "1 µM", "measurement": "inhibition", "result": "16%"}
{"Structure (SMILES)": "O=C1NC(=O)c2cc(Nc3ccc(F)cc3)c(Nc3ccc(F)cc3)cc21", "read-out": "cell-free assay", "concentration": "0.5 µM", "measurement": "remaining signal", "result": "104%"}
{"Structure (SMILES)": "CCN(CC)CCNC(=O)c1c(C)[nH]c(/C=C2\\C(=O)Nc3ccc(F)cc32)c1C", "read-out": "enzyme activity", "mode": "inhibitor", "concentration": "0.3 µM", "measurement": "inhibition", "result": "75%"}
{"Structure (SMILES)": "CNCc1ccc(-c2cc(-c3nc(-c4ccc(S(=O)(=O)C(C)C)cc4)cnc3N)on2)cc1", "read-out": "enzyme activity", "mode": "inhibitor", "concentration": "2 µM", "measurement": "inhibition", "result": "75%"}
{"Structure (SMILES)": "COc1ccc(C(=O)Nc2sc3c(c2C(N)=O)CCCC3)cc1OC", "read-out": "enzyme activity", "mode": "inhibitor", "concentration": "0.5 µM", "measurement": "remaining activity", "result": "84.4%"}
{"Structure (SMILES)": "COc1cc2ncnc(Nc3ccc(Oc4ccccc4)cc3C)c2cc1OC", "read-out": "enzyme activity", "mode": "inhibitor", "concentration": "1 µM", "measurement": "inhibition", "result": "8%"}
{"Structure (SMILES)": "Cc1ccc(Nc2nccc(N(C)c3ccc4c(C)n(C)nc4c3)n2)cc1S(N)(=O)=O", "read-out": "cell-free assay", "concentration": "0.5 µM", "measurement": "remaining signal", "result": "78.1%"}
{"Structure (SMILES)": "CNC(=O)c1cc2c(Oc3ccc(NC(=O)C4(C(=O)Nc5ccc(F)cc5)CC4)cc3)ccnc2cc1OC", "read-out": "enzyme activity", "mode": "inhibitor", "technique": "radiometric", "concentration": "1 µM", "measurement": "inhibition", "result": "87%"}
{"Structure (SMILES)": "O=C1Nc2ccc(Cl)cc2C1=Cc1cc(Cl)c(O)c(Cl)c1", "read-out": "cell-free assay", "concentration": "0.5 µM", "measurement": "remaining signal", "result": "106%"}
{"Structure (SMILES)": "CCCOc1ccc(OC)c(F)c1C(=O)c1ccc(C(=O)N[C@@H]2CNC[C@H]2NC(=O)c2ccc3[nH]ncc3c2)cc1", "read-out": "enzyme activity", "mode": "inhibitor", "concentration": "10 µM", "measurement": "remaining activity", "result": "23%"}
{"Structure (SMILES)": "CCN(CC)CCNC(=O)c1c(C)[nH]c(/C=C2\\C(=O)Nc3ccc(Cl)cc32)c1C", "read-out": "enzyme activity", "mode": "inhibitor", "concentration": "0.5 µM", "measurement": "remaining activity", "result": "25.2%"}
{"Structure (SMILES)": "O=C(Nc1cnn(-c2csc(C(=O)NC3COC3)c2)c1)Nc1ccccc1Cl", "read-out": "enzyme activity", "mode": "inhibitor", "concentration": "5 µM", "measurement": "remaining activity", "result": "96.7%"}
{"Structure (SMILES)": "CCCS(=O)(=O)Nc1ccc(F)c(C(=O)c2c[nH]c3ncc(-c4ccc(Cl)cc4)cc23)c1F", "read-out": "enzyme activity", "mode": "inhibitor", "concentration": "1 µM", "measurement": "inhibition", "result": "< 10%"}
{"Structure (SMILES)": "CCC(=O)N[C@@H]1CC[C@H](C(=O)N(C)c2ccc(-c3nc4ccccc4o3)cc2)C1", "read-out": "cell-free assay", "technique": "competition with immobilised ligand", "concentration": "1 µM", "measurement": "remaining binding", "result": "100%"}
{"Structure (SMILES)": "CC/C(=N\\NC(=O)NCc1cccc(O)c1)c1ccc(O)c(C)c1O", "read-out": "enzyme activity", "mode": "inhibitor", "concentration": "0.1 µM", "measurement": "inhibition", "result": "1.3%"}
{"Structure (SMILES)": "CS(=O)(=O)CCNCc1ccc(-c2ccc3ncnc(Nc4ccc(OCc5cccc(F)c5)c(Cl)c4)c3c2)o1", "read-out": "cell-free assay", "concentration": "0.5 µM", "measurement": "remaining signal", "result": "96.2%"}
{"Structure (SMILES)": "Cc1cc(NC(=O)c2cccc(S(F)(F)(F)(F)F)c2)cc(-n2ccn3nc(-c4cccnc4)cc23)c1", "read-out": "cell-free assay", "technique": "competition with immobilised ligand", "concentration": "1 µM", "measurement": "remaining binding", "result": "100%"}
{"Structure (SMILES)": "Cc1ccc(C(=O)Nc2ccc(CN3CCN(C)CC3)c(C(F)(F)F)c2)cc1C#Cc1cnc2cccnn12", "read-out": "enzyme activity", "concentration": "23.5 nM", "measurement": "remaining activity", "result": "45%"}
{"Structure (SMILES)": "COc1ccc2cc(OCC3(C(=O)O)CN(C(=O)c4ccc(F)cc4)C3)ccc2c1", "read-out": "cell-free assay", "technique": "competition with immobilised ligand", "concentration": "1 µM", "measurement": "remaining binding", "result": "100%"}
{"Structure (SMILES)": "CC(C)(O)[C@H]1CC[C@H](Nc2ccc3ncc(-c4cccc(C(F)(F)F)c4)n3n2)CC1", "read-out": "enzyme activity", "mode": "inhibitor", "concentration": "1 µM", "measurement": "remaining activity", "result": "78%"}
{"Structure (SMILES)": "CS(=O)(=O)N1CCCC(NC(=O)[C@H](CCC2CCCCC2)NC(=O)c2ccc(CNc3ncnc4c3nnn4-c3ccccc3)cc2)C1 (some centres unmarked)", "read-out": "cell-free assay", "technique": "competition with immobilised ligand", "concentration": "0.1 µM", "measurement": "remaining binding", "result": "79%"}
{"Structure (SMILES)": "CNC(=O)c1cc(Oc2ccc(NC(=O)Nc3ccc(Cl)c(C(F)(F)F)c3)cc2)ccn1", "read-out": "enzyme activity", "mode": "inhibitor", "concentration": "10 µM", "measurement": "inhibition", "result": "68%"}
{"Structure (SMILES)": "Cc1[nH]c(/C=C2\\C(=O)Nc3ccc(F)cc32)c(C)c1C(=O)N[C@H]1CCN(C(=O)N(C)C)C1", "read-out": "enzyme activity", "mode": "inhibitor", "concentration": "0.1 µM", "measurement": "remaining activity", "result": "89%"}
{"Structure (SMILES)": "CC(=O)N1CCC(c2ccc(C(=O)NC(=N)N)cc2C(F)(F)F)CC1", "read-out": "cell-free assay", "technique": "competition with immobilised ligand", "concentration": "1 µM", "measurement": "remaining binding", "result": "100%"}
{"Structure (SMILES)": "Cc1ccc(NC(=O)c2ccc(C)c(C(F)(F)F)c2)cc1C#Cc1nn(C2CCC(O)CC2)c2ncnc(N)c12 (centres unmarked)", "read-out": "cell-free assay", "concentration": "10 µM", "measurement": "remaining signal", "result": "56%"}
{"Structure (SMILES)": "CN(C)C(=O)Cn1cc(-c2nc([C@@](C)(c3ccc(-c4cnc(N)nc4)cc3)C3CC3)no2)cn1", "read-out": "cell-free assay", "technique": "competition with immobilised ligand", "concentration": "1 µM", "measurement": "remaining binding", "result": "98%"}
{"Structure (SMILES)": "Cc1cnc(NC2CCOCC2)nc1-n1cnc(C(=O)NC(CN)c2cc(F)cc(Cl)c2)c1 (centres unmarked)", "read-out": "enzyme activity", "mode": "inhibitor", "technique": "radiometric", "concentration": "1 µM", "measurement": "remaining activity", "result": "103%"}
{"Structure (SMILES)": "Clc1ccc(Nc2nnc(Cc3ccncc3)c3ccccc23)cc1", "read-out": "cell-free assay", "concentration": "0.5 µM", "measurement": "remaining signal", "result": "98.3%"}
{"Structure (SMILES)": "O=C(Nc1cccnn1)N1CCC(=Cc2cccc(Oc3ccc(C(F)(F)F)cn3)c2)CC1", "read-out": "cell-free assay", "technique": "competition with immobilised ligand", "concentration": "1 µM", "measurement": "remaining binding", "result": "100%"}
